What is called Ki is the equilibrium dissociation constant of an inhibitor or competing ligand from its target.

The target in test [1] is GABA A receptor alpha-1/beta-2/gamma-2 (Homo sapiens). Put plainly: Displacement of [3H]EBOB from human recombinant GABA alpha-1-beta-2-gamma-2 receptor expressed in HEK293 cells.
The subject of a further test is Musca domestica. The test can be described thus: Insecticidal activity against house fly WHO/SRS assessed as mortality after 24 hrs. Format: functional. The method in brief: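 Adult female houseflies, 3–5 days post-emergence, pretreated with piperonyl butoxide (10 µg in 1 µL acetone) 1 h before topical thoracic dosing of compound in 1 µL acetone at several doses; 30 flies per dose, kept at 25 °C with sugar and water. Mortality read at 24 h, three repeats; LD50 by probit on mean mortality.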

For the next test, the species on record is Homo sapiens. The test can be described thus: Selectivity for human GABA-beta-3 receptor over human GABA alpha-1-beta-2-gamma-2 receptor. The method in brief: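 Selectivity from [³H]EBOB competition binding run separately on each receptor. β3 assay: membranes (50 µg protein) from hygromycin-selected Drosophila S2 cells stably expressing human β3, copper sulfate-induced 24 h before harvest; 0.5 nM [³H]EBOB, 10 mM Na phosphate/300 mM NaCl pH 7.5, 22 °C, 70 min. α1β2γ2 assay: membranes (150 µg) from stable HEK-293 cells; 1 nM [³H]EBOB, 50 mM Na phosphate/200 mM NaCl pH 7.4, 25 °C, 90 min. Both assays: GF/B filtration, scintillation counting, nonspecific binding with 5 µM EBOB, ≥3 repeats, probit IC50, then Cheng–Prusoff Ki (Kd 5.0 and 10.7 nM).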

In test [2] the target is T1, Gamma-aminobutyric acid receptor subunit beta-3 (Homo sapiens, UniProt P28472).
T1 sequence (P28472 whole entry): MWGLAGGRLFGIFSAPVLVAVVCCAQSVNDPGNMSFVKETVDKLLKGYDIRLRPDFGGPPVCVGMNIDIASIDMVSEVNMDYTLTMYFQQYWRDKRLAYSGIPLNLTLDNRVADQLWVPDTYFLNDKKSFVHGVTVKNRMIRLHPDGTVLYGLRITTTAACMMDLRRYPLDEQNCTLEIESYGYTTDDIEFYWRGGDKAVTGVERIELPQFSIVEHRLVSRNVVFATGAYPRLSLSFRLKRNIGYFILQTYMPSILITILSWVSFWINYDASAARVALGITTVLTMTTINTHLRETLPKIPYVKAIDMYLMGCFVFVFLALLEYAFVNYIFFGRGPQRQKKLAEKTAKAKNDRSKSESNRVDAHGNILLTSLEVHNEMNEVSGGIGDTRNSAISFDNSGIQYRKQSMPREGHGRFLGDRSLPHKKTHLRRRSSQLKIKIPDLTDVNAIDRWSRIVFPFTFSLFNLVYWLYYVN
The test can be described thus: Displacement of [3H]EBOB from human recombinant GABAbeta3 receptor expressed in HEK293 cells. Format: cell-based.

Where only a bound is given, the exact number is not on record here.

`CC(C)(C)c1cn(-c2c(Cl)cc(C(F)(F)F)cc2Cl)nn1`: the Ki in test [1] was 390 nM. In addition, the LD50 with Musca domestica was 1.86 pmol. The Ratio Ki in the test listed under Homo sapiens came out at 470.
Turning to `CCCc1c(C)nnn1-c1c(Cl)cc(C(F)(F)F)cc1Cl`, the Ki was over 9150 nM in test [1] and 539 nM in test [2]. In the test listed under Homo sapiens, the Ratio Ki was over 17.
On to `CCCCc1cnnn1-c1c(Cl)cc(Br)cc1Cl`, for which the Ki in test [1] is over 9150 nM. In the test filed under Homo sapiens, the Ratio Ki is over 11.7.
On to `CCCc1nnn(-c2c(Br)cc(C(F)(F)F)cc2Br)c1C`, for which the Ki is over 9150 nM in test [1] and 13.6 nM in test [2]. For the same molecule, the Ratio Ki in the test listed under Homo sapiens was over 673.
Take `CCCCc1cn(-c2c(Cl)cc(Cl)cc2Cl)nn1`: in test [1], the Ki is over 9150 nM. For the same molecule, in the test filed under Homo sapiens, the Ratio Ki was over 111.
On to `CCCc1cn(-c2c(Cl)cc(C(F)(F)F)cc2Cl)nn1`, for which the inhibition constant Ki in test [1] is 470 nM. Also, the Ratio Ki in the test listed under Homo sapiens stood at 220.
With `CCCCCCc1cnnn1-c1c(Cl)cc(C(F)(F)F)cc1Cl`, the Ki in test [1] is over 9150 nM. In the test filed under Homo sapiens, the Ratio Ki is over 10.6.
As to `CCCc1nnn(-c2c(Cl)cc(C(F)(F)F)cc2Cl)c1CO`, the Ki in test [1] is 387 nM; in test [2], 2.53 nM. Also, the Ratio Ki in the test filed under Homo sapiens came out at 153.
`Nc1c(-c2ccccc2)nnn1-c1c(Cl)cc(C(F)(F)F)cc1Cl`: the Ki in test [1] amounted to 1160 nM. Further, the Ratio Ki in the test filed under Homo sapiens worked out at 57.1.
Take `CCCc1nnn(-c2c(Cl)cc(C(F)(F)F)cc2Cl)c1CCC`: the Ki in test [1] was over 9150 nM; in test [2], 128 nM. Also, the Ratio Ki in the test filed under Homo sapiens was over 71.5.
As for `CCCCCCc1cn(-c2c(Cl)cc(C(F)(F)F)cc2Cl)nn1`, in test [1], the inhibitory constant (Ki) stood at 1980 nM. Moreover, the Ratio Ki in the test filed under Homo sapiens worked out at 5.05.
As to `CCCc1cnnn1-c1c(Cl)cc(C(F)(F)F)cc1Cl`, the Ki in test [1] was over 9150 nM. For the same molecule, in the test listed under Homo sapiens, the Ratio Ki is over 12.1.
On to `CCCc1c(CCl)nnn1-c1c(Cl)cc(C(F)(F)F)cc1Cl`, for which the Ki in test [1] was over 9150 nM; in test [2], 66.7 nM. The Ratio Ki in the test filed under Homo sapiens was over 137.
As to `CCCCc1cn(-c2c(Cl)cc(C(F)(F)F)cc2Cl)nn1`, in test [1], the Ki was determined as 1010 nM. For the same molecule, the Ratio Ki in the test filed under Homo sapiens worked out at 362.
As to `C#Cc1ccc(-n2nncc2CCCC)cc1`, the Ki in test [1] was over 9150 nM. In addition, in the test listed under Homo sapiens, the Ratio Ki was over 1.21.
For `CCCCc1cnnn1-c1ccc(Br)cc1`, the Ki in test [1] was over 9150 nM. Also, the Ratio Ki in the test filed under Homo sapiens is over 3.35.
For `CCCCc1cnnn1-c1c(Cl)cccc1Cl`, in that order: over 9150 nM and over 4.46.
`CCc1nnn(-c2c(Cl)cc(C(F)(F)F)cc2Cl)c1C`: the values for the inhibitory constant (Ki) in test [1] and in test [2] were 1060 nM and 7.08 nM, respectively. Also, in the test listed under Homo sapiens, the Ratio Ki was 150.
For `CCc1nnn(-c2c(Cl)cc(C(F)(F)F)cc2Cl)c1CC`, in test [2], the Ki worked out at 4.27 nM.
As for `CCCCc1cn(-c2c(Cl)cccc2Cl)nn1`, the Ki in test [1] was over 9150 nM. Besides, the Ratio Ki in the test listed under Homo sapiens is over 2.6.
As to `CCCCc1cnnn1-c1c(Cl)cc(Cl)cc1Cl`, in test [1], the Ki is over 9150 nM. Moreover, in the test listed under Homo sapiens, the Ratio Ki is over 2.24.
The corresponding values for `CCCCCc1cn(-c2c(Cl)cc(C(F)(F)F)cc2Cl)nn1` are 1390 nM and 50.
As for `CCCc1nnn(-c2c(Cl)cc(C(F)(F)F)cc2Cl)c1CCl`, the Ki in test [1] was determined as 266 nM; in test [2], 0.659 nM. The LD50 in the test on Musca domestica came to 5.17 pmol. Also, in the test listed under Homo sapiens, the Ratio Ki came out at 403.
`FC(F)(F)c1cc(Cl)c(-n2cc(CCCCl)nn2)c(Cl)c1`: in test [1], the Ki came to 616 nM. The Ratio Ki in the test filed under Homo sapiens was found to be 378.
Regarding `CCCc1c(CO)nnn1-c1c(Cl)cc(C(F)(F)F)cc1Cl`, the Ki in test [1] is over 9150 nM; in test [2] it was 3450 nM. The Ratio Ki in the test listed under Homo sapiens was over 2.65.
In the case of `CCCCc1cn(-c2c(Cl)cc(Br)cc2Cl)nn1`, in test [1], the Ki is over 9150 nM. Besides, in the test listed under Homo sapiens, the Ratio Ki was over 293.
For the molecule `C#Cc1cc(Cl)c(-n2cc(CCCC)nn2)c(Cl)c1`, in test [1], the Ki was over 9150 nM. For the same molecule, the Ratio Ki in the test filed under Homo sapiens was over 264.
Regarding `CCCc1nnn(-c2c(Cl)cc(C(F)(F)F)cc2Cl)c1CC`, the figures for the Ki in test [1] and in test [2] were over 9150 nM and 8.07 nM, respectively. Besides, in the test filed under Homo sapiens, the Ratio Ki was over 1130.
For `CCCc1nnn(-c2c(Cl)cc(C(F)(F)F)cc2Cl)c1C`, in that order: 322 nM, 1.94 nM and 166.
Turning to `CCCCCc1cnnn1-c1c(Cl)cc(C(F)(F)F)cc1Cl`, the Ki in test [1] is over 9150 nM. Besides, in the test filed under Homo sapiens, the Ratio Ki is over 6.58.
As to `CCCCc1cnnn1-c1ccc(C(F)(F)F)cc1`, the Ki in test [1] was over 9150 nM. The Ratio Ki in the test listed under Homo sapiens is over 1.73.
On to `CCc1c(C)nnn1-c1c(Cl)cc(C(F)(F)F)cc1Cl`, for which the Ki in test [2] amounted to 70.1 nM.
Take `FC(F)(F)c1cc(Cl)c(-n2cc(C3CCCCC3)nn2)c(Cl)c1`: the Ki in test [1] was determined as 1500 nM. The Ratio Ki in the test listed under Homo sapiens was 127.
For `CCCCc1cn(-c2ccc(Br)cc2)nn1`, in test [1], the inhibitory constant (Ki) is over 9150 nM. Also, the Ratio Ki in the test filed under Homo sapiens was over 2.87.
`CCCc1c(CC)nnn1-c1c(Cl)cc(C(F)(F)F)cc1Cl`: the Ki is over 9150 nM in test [1] and 47.2 nM in test [2]. In addition, the Ratio Ki in the test filed under Homo sapiens is over 194.
Regarding `FC(F)(F)c1cc(Cl)c(-n2cc(-c3ccccc3)nn2)c(Cl)c1`, the Ki in test [1] is over 9150 nM. In addition, the Ratio Ki in the test listed under Homo sapiens is over 71.5.
As to `FC(F)(F)c1cc(Cl)c(-n2nncc2-c2ccccc2)c(Cl)c1`, the inhibition constant Ki in test [1] was over 9150 nM. Besides, the Ratio Ki in the test filed under Homo sapiens was over 19.3.

(Values after ChEMBL document CHEMBL1149606, “Synthesis, 3D-QSAR, and docking studies of 1-phenyl-1H-1,2,3-triazoles as selective antagonists for beta3 over alpha1beta2gamma2 GABA receptors” (Bioorg Med Chem, 2007).)
